Results reported in ChEMBL document CHEMBL3992509, “Discovery of a Highly Potent, Selective, and Metabolically Stable Inhibitor of Receptor-Interacting Protein 1 (RIP1) for the Treatment of Systemic Inflammatory Response Syndrome” (J Med Chem, 2017).
Activity calls are given as the source filed them. No cut-off for these calls is given here.

Tested on: Mus musculus
Test: Protection against TNFalpha-induced pancreas damage in C57BL/6J mouse at 0.3 to 3 mg/kg, ip pretreated for 17 mins followed by TNFalpha injection and subsequent compound treatment once in every 12 hrs measured 24 hrs post TNFalpha injection by hematoxylin and eosin staining based assay
Assay type: functional, organism-based
Procedure, shortened: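 Mice given mTNFα IV; compound 0.3, 1, 3 mg/kg IP 17 min before and every 12 h. Killed 24 h post-TNFα. Organs fixed 24 h in 10% neutral buffered formalin, paraffin-embedded, 5-μm sections, H&E stained; ×200, at least three mice each.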

For `CCC(C)(C)C(=O)N(O)Cc1ccccc1`, the Activity was “Active”.
